Measurements taken from the EternaBench riboswitch data.

System: MS2 coat protein
Test: apparent Kd, MS2 coat protein; higher = weaker binding; RNA-MaP array; FMN 200 µM where present
Procedure, shortened: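 Stalled E. coli RNA polymerase transcribed each design on Illumina sequencing-chip clusters. The clusters were titrated with SNAP-549-labelled MS2 coat protein, starting at 0.7 or 1.5 nM and doubling up to 3 µM, first without ligand and then with constant ligand, in 100 mM Tris-HCl pH 7.5, 80 mM KCl, 4 mM MgCl2, BSA, DTT, yeast tRNA and Tween-20. Green signal was normalised to red-channel RNA signal and to the control-cluster median Fmax. The apparent Kd is the median of filtered binding-curve fits made for each cluster.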

[1] = designed as: OFF switch for flavin mononucleotide, no ligand
[2] = ligand present: flavin mononucleotide, designed as: OFF switch for flavin mononucleotide
[3] = designed as: ON switch for flavin mononucleotide, no ligand
[4] = ligand present: flavin mononucleotide, designed as: ON switch for flavin mononucleotide

Sequence | apparent Kd [1] [nM] | apparent Kd [2] [nM] | apparent Kd [3] [nM] | apparent Kd [4] [nM]
GGUGGACAUGAGGAUCACCCAUGUGAGGAUAUCGGCUAUCUUAUCGCUGUCGGUUGCUCGAGAAGGCACAUUGU | 76.7 | 195 |  | 
GGUGGACAUGAGGAUCACCCAUGUGAGGAUAUCGGCUGGCUACUGGCUGACGGCUGCUCGAGAAGGCGCAUUGU | 40 | 73.6 |  | 
GGUGGACAUGAGGAUCACCCAUGUGAGGAUAUCGGCUGGUACGUGUUGGCUGGCUUCUCGAGAAGGCACAUAGU | 64.7 | 75.4 |  | 
GGUGUAUAUGAGAAGGCGAUCAUGAAACAUGAUCGAGGAUAUCAUGUAAACAUGAGGAUCACCCAUGUAUGGGAAUAAUGCACC |  |  | 120 | 13.6
GGUGUCGCAUGAGGAUAUGGUCAGCUUUGCUGACCAGAAGGCAUGUCAAUAGACAUGAGGAUCACCCAUGUAGUUAAGACACCA |  |  | 739 | 48.2
GGUUCACGAGGAUAUCGAUUUUAGUACAUGAGGAUCACCCAUGUUGUCCAGGUUUCGAUUCGAGAAGGCGUGAACC | 22.8 | 22.5 |  | 
GGUUCCAACACAGGAUAUGCUAUCCUUUGGGUAGCAGAAGGGUGAAACAUGAGGAUCACCCAUGUGGAGCCAGGGCGUGAGCCC |  |  | 593 | 63.1
GGUUCCAUCGCAGGAUAUGCUAUCCUUUGGGUAGCAGAAGGGUGAUAACAUGAGGAUCACCCAUGUGGAACCGGGCGUGAGCCC |  |  | 177 | 1050
GGUUGGCGAGGAUAUACAUGAGGAUCACCCAUGUGGUCCUGCGAUGGUGUCGCCCUUUGUAGAAGGCGCGGGUC | 45 | 42.5 |  | 
GGUUGGCGAGGAUAUACAUGAGGAUCACCCAUGUGGUCCUGCGGUGGUUUCGCCCUUUGUAGAAGGCGCGGGUC | 40.9 | 40.5 |  | 
GGUUGGCGAGGAUAUACAUGAGGAUCACCCAUGUGGUCCUGUGGCUGAUCUUGCCUUUGUAGAAGGCGCGGGUC | 49.4 | 45.3 |  | 
GGUUGGCGAGGAUAUACAUGAGGAUCACCCAUGUGGUCCUGUGGCUGGUCUAACCUUUGUAGAAGGCGCGGGUC | 225 | 186 |  | 
GGUUUGGGAGGAUAUGGCUUGAAUGACAUGAGGAUCACCCAUGUAAGUGGAUCUUCCGGGCCAGAAGGCUCGGGCC | 63.8 | 136 |  | 
GUAACAUGAGGAUCACCCAUGUAUAGAACACUCAAUAGAUCUGAGGAUAUAGUGGAAUUUACACACUAGAAGGCAGUGGGUGCA |  |  | 75.3 | 33.6
GUAACAUGAGGAUCACCCAUGUAUAGAACACUCAAUAGAUUUGAGGAUAUAGUGGAAUUUACACACUAGAAGGCAGUGGGUGCA |  |  | 181 | 253
GUAACAUGAGGAUCACCCAUGUCGUGCUAGAUGAGUUCUGGUGAGGAUAUACAUGGUAAAUAACUGUAGAAGGUGCUGGGUACA |  |  | 159 | 167
GUAAGUCAUGUAGGAUAUCCGAGGCGAAGCGUUGGAGAAGGACAUGAGGAUCACCCAUGUUCUAGCGUCUGAGUACAGAUGCAG | 29.4 | 104 |  | 
GUACCUUAUGAGAAGGCGAUCAUAAAACGUGAUCGAGGAUAUCAUGAAAACAUGAGGAUCACCCAUGUAUGGGUAUUAUGGUAC |  |  | 36 | 19.3
GUACUGCCCACAGAUAACUUAGCCAGAAGGGUCUACAUGAGGAUCACCCAUGUGGUCCAAAGUGGACAGGAUAUGGAAACGGUU | 68.4 | 40.9 |  | 
GUAGAACAUGAGGAUCACCCAUGUGAAGACGCAUGAGGAUAUGUCCGUACCUAGCAUACGAUAGAAGGCAUGGUAC |  |  | 69.2 | 88.2
GUAGAGAUUACAUGAGGAUCACCCAUGUCAGAACGGGUAAUCAGAAGGUAUUAUUAGAGAAAGGGUAAGGAUAUGAUUUUUUAU |  |  | 735 | 617
GUAGAGUAAGGAUAUAGUGAAUAGGAUAGAAUGGUUAGAAACUAGAAGGUACAUGAGGAUCACCCAUGUAAUGU | 23.6 | 21.2 |  | 
GUAGAGUAAGGAUAUUGUGAAUAGGAUAGAAUGGUUAGAAACAAGAAGGUACAUGAGGAUCACCCAUGUAAUGU | 22.1 | 19.8 |  | 
GUAGAGUCAGGAUAUACGAAUAGAUCGAAAGAUCAAUCCAUACAUGAGGAUCACCCAUGUAGAAGGGACUCUAC | 19.3 | 22.7 |  | 
GUAGAGUCAGGAUAUACGAGAUCGAAAGAUCAGUAAUCCUCACAUGAGGAUCACCCAUGUAGAAGGGACUCUAC | 23.4 | 344 |  | 
GUAGCAACAUGAGGAUCACCCAUGUAGGAUAUCGCUAUUGUAAUCAUGAAACAUGAUUACAAUAGCGAGAAGGACAUAUGCUAU | 7 | 10.3 |  | 
GUAGCAAUCGGAGGAUAUUCAUAGCCGAAAGGCACAUGAGGAUCACCCAUGUGGCGAAAGCCUUGGGAGAAGGCCGAUUGCUAC |  |  | 324 | 18
GUAGCAAUCGGAGGAUAUUCAUGAAACAUGAGGAUCACCCAUGUUAAUAUGGGAGAAGGCCGAUUGCUACAAGAGCGAAAGCUC |  |  | 8.58 | 5.76

Sequence | apparent Kd [1] [nM] | apparent Kd [2] [nM] | apparent Kd [3] [nM] | apparent Kd [4] [nM]
GUAGCAAUCGGAGGAUAUUCAUGAUACAUGAGGAUCACCCAUGUUAAUAUGGGAGAAGGCCGAUUGCUACAAGAGCGAAAGCUC |  |  | 47.9 | 8.05
GUAGCAUACCAAGGAUAUUCAGGGCGUGGAUAGACAUGAGGAUCACCCAUGUGGCGAAAGCCUAGGGAGAAGGUGGAAUGCUAC |  |  | 36.1 | 20.1
GUAGCAUACCAAGGAUAUUCAGGGCUUGGAUAGACAUGAGGAUCACCCAUGUGGCGAAAGUCUAGGGAGAAGGUGGAAUGCUAC |  |  | 16.8 | 15.1
GUAGCAUACCAAGGAUAUUUAGGACUUUGAUAGACAUGAGGAUCACCCAUGUGGCGUUAGUCACGGGAGAAGGUGGUAUGCUAC |  |  | 63.5 | 16.9
GUAGCAUACCGAGGAUAUUCAUACCGGAAACGGACAUGAGGAUCACCCAUGUGGCGAAAGCCUUUGGAGAAGGCGGAAUGCUAC |  |  | 13.2 | 11.7
GUAGCAUACCGAGGAUAUUCAUAUAAUAAAUAAACAUGAGGAUCACCCAUGUGGCGAAAGCCUUGGGAGAAGGCGGAAUGCUAC |  |  | 647 | 37.3
GUAGCAUACCGAGGAUAUUCAUAUAGUAAUCUAACAUGAGGAUCACCCAUGUGGCGAAAGCCUUGGGAGAAGGCGGAAUGCUAC |  |  | 480 | 35.6
GUAGCUAUCGGAGGAUAUUCAUACCGGAAACGGACAUGAGGAUCACCCAUGUGGCGAAAGACUUGGGAGAAGGCCGAUAGCUAC |  |  | 183 | 35.5
GUAGCUAUCGGAGGAUAUUCAUACCGGAAACGGACAUGAGGAUCACCCAUGUGGCGAAAGCCUUGGGAGAAGGCAGAUAGCUAC |  |  | 693 | 28.6
GUAGCUAUCGGAGGAUAUUCAUACCGGAAACGGACAUGAGGAUCACCCAUGUGUCGAAAGCCUUGGGAGAAGGCCGAUAGCUAC |  |  | 181 | 59.2
GUAGCUAUCGGAGGAUAUUCAUACCGGAUACGGACAUGAGGAUCACCCAUGUGCCGAAAGGCUUGGGAGAAGGCCGAUAGCUAC |  |  | 108 | 16.9
GUAGCUAUCGGAGGAUAUUCAUAGCGGAAACGGACAUGAGGAUCACCCAUGUGGCGAAAGCCUUGGGAGAAGGCCGAUAGCUAC |  |  | 39.6 | 8.1
GUAGCUAUCGGAGGAUAUUCAUAGCGGAAACGGACAUGAGGAUCACCCAUGUGGCUAAAGCCUUGGGAGAAGGCCGAUAGCUAC |  |  | 25.8 | 6.64
GUAGCUAUCGGAGGAUAUUCAUGAAACAUGAGGAUCACCCAUGUUAAAUUGGGAGAAGGCCGAUAGCUACAAGAGCGAAAGCUC |  |  | 7.5 | 5.32
GUAGCUUUCCGAGGAUAUUCAGGGCGUGGAUAUACAUGAGGAUCACCCAUGUGGCGGAAGCCUAGGGAGAAGGCGGGCUGCUUC |  |  | 47.7 | 19
GUAGGGUCAGGAUAUACUGGCUGAGGGAUGUAUUGUAGUUGGUAGAAGGGACAUGAGGAUCACCCAUGUAAGAA | 36 | 26.1 |  | 
GUAGUACAUGAGGAUCACCCAUGUGUAGAAGCAUGAGGAUAUGUCAGUCCAUGAAAAACGAUAGAAGGCAUGGUGA |  |  | 178 | 176
GUAGUGUAGUGAGGAUAUACGAGAUCGAUAGAUCGGCGAUCCAUUUAUACAUGAGGAUCACCCAUGUAGAAGGCACUUCACUAC | 6.17 | 51 |  | 
GUAUAUAUUACAUGAGGAUCACCCAUGUCAGAACGGGUAAUCAGAAGGUAGUAUUAGAGAAAGAUUAAGGAUAUGAUUAUAUAC |  |  | 231 | 81.1
GUAUCAUACCAAGGAUAUUUAGGACUUGGAUAGACAUGAGGAUCACCCAUGUGGCGUUAGUCACGGGAGAAGGUGGUAUGAUAC |  |  | 103 | 20.7
GUAUGAGCGAUAGGAUAUACUGAGAUUGAAUGGGUAGAAGGAUUUCUUGUGGGAAAGACAUGAGGAUCACCCAUGUCACGGACC |  |  | 291 | 148
GUAUUGAUAACAGGAUAUAUGAGUCCUACAUGAGGAUCACCCAUGUAGGUGAUCAGCCGUGAUUAGUAGAAGGGUUAUCAAUAC |  |  | 12.5 | 5.98
GUCACGAAUGUAGGAUAUCGAGUGGAUAACACUCGAGAAGGACAUGAGGAUCACCCAUGUACUAUGAAAGAUAAUAAACGUGAC | 14.4 | 20.4 |  | 
GUCAGCUCGUGAGGAUAUACAACACUGCGUCGGCAGUGUAUUAAGAUCACAUGAGGAUCACCCAUGUAGAAGGCACGAGCUGAU | 13.4 | 223 |  | 
GUCAGCUCGUGAGGAUAUACAACACUGCUUCGGCAGUGUAGUAAGAUCACAUGAGGAUCACCCAUGUAGAAGGCACGAGCUGAU | 6.05 | 26.3 |  | 
GUCAGCUCGUGAGGAUAUACAACACUGCUUCGGCAGUGUAUUAAGAGCACAUGAGGAUCACCCAUGUAGAAGGCACGAGCUGAU | 5.58 | 7.61 |  | 
GUCAGCUCGUGAGGAUAUACAACACUGCUUCGGCAGUGUAUUAAGAUCACAUGAGGAUCACCCAUGUAGAAGGCACCAGCUGAU | 16.3 | 215 |  | 
